# Compound activity (PubChem BioAssay)
# Only some compounds are listed: those with a hit (about 2.6% of all), similar ones and a draw of the others.
# Scp-1 inhibitor: Scp-1 (human) phosphatase inhibition. AID 493091. Recombinant Scp1, phosphopeptide, malachite green phosphate absorbance. inhibition, % at 20 µM. 340,000 compounds, 0.88% hits;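 active = inhibition above about 50% at 20 µM, limit read from the data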;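 note: plate controls were DMSO wells with enzyme for no effect and wells lacking enzyme for full effect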
#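 assay system = SCP-1 phosphatase catalytic domain, residues 76-261 | buffer or medium = 50 mM Tris acetate pH 5.5, 0.005% Tween-20, 10 mM MgCl2 | incubation = enzyme reaction 45 min at room temperature, colour 5 min, stabilisation 30 min | signal = Phosphate-binding colour reagent, absorbance read at 630 nm | measure = % inhibition at 20 µM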
# NadD block: inhibitors of Staphylococcus aureus NadD | purified NadD enzyme, colorimetric absorbance read-out | inhibition, % at 20 µM | 360,000 compounds, 0.78% hits; in the data active = inhibition above about 26%
# rCAG binder-1: r(CAG) repeat RNA binding | TO-PRO-1 dye displacement fluorescence | inhibition, % at 3 µM | 370,000 compounds, 1.3% hits | AID 651821;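 active = inhibition above the plate cutoff, the mean of all test compounds on that plate plus 3 SD, cut at about 35% in these data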;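 note: 0% = DMSO alone and 100% = 100 µM mitoxantrone as full dye displacement; higher means more dye released from RNA so lower well fluorescence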
# LMPTP block: LMPTP (human) inhibition; 360,000 compounds, 0.22% hits; P24666; recombinant LMPTP-A, OMFP fluorogenic substrate, fluorescence intensity; inhibition, % at 20 µM; AID 651560;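 active = compounds that cut the enzyme signal by at least half of the control window in the single-dose screen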;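 note: plate controls were DMSO wells with enzyme plus substrate for no effect and substrate without enzyme for full effect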
# Target sequence (P24666 whole entry, looked up): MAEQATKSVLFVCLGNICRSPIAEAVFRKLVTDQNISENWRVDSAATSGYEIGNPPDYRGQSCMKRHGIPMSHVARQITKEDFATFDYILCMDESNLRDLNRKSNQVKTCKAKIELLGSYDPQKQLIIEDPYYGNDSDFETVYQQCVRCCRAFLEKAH
#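 Assay system: LMPTP-A, protein tyrosine phosphatase of low molecular weight / Medium: pH 6.0 Bis-Tris buffer with DTT and Triton X-100 / Schedule: 50 min enzyme reaction at room temperature, protected from light / Measured by: endpoint fluorescence intensity from OMFP dephosphorylation / Read-out basis: % inhibition relative to no-enzyme and uninhibited control wells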
# STEP block: STEP (human) phosphatase inhibition; P54829; recombinant STEP, OMFP fluorogenic substrate, fluorescence; inhibition, % at 20 µM; 360,000 compounds, 0.25% hits;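 active = inhibition at 20 µM, scaled per plate between control wells, above about 37%, limit read from the data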;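 note: 0% = DMSO with enzyme and substrate and 100% = substrate only without enzyme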
# Target sequence (P54829 whole entry, looked up): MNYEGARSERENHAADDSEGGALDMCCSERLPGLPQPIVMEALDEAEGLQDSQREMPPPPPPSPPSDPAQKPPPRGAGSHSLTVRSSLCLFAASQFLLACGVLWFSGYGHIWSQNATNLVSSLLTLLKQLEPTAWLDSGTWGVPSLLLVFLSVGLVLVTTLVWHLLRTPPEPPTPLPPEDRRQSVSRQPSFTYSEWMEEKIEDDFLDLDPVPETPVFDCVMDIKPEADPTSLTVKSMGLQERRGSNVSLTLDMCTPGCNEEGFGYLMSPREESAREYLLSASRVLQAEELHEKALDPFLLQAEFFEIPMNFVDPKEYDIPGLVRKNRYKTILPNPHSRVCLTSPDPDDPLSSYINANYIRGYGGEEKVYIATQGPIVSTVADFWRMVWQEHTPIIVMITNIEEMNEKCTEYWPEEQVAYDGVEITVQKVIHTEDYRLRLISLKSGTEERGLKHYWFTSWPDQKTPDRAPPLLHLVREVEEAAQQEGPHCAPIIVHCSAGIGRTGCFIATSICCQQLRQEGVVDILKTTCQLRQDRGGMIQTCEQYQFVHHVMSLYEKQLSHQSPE
#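 Test system: STEP tyrosine phosphatase / Reagent: OMFP at 25 µM / Doses: 20 µM, 1% DMSO / Read-out: percent inhibition scaled to no-enzyme and uninhibited-enzyme controls, plate-pattern corrected / Detection: FITC-channel fluorescence of OMFP product / Medium: Bis-Tris buffer pH 6.0, 2.5 mM DTT, 0.005% Tween 20 / Schedule: 20 min at room temperature, dark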
# rCAG binder conf: r(CAG) RNA repeat binding, confirmation; shares compounds with rCAG binder-1; TO-PRO-1 dye displacement fluorescence; inhibition, % at 3 µM; 4,300 compounds, 70% hits; AID 652065;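 active = inhibition above a per-plate cutoff, the mean inhibition of sample wells plus 3 SD, cut at about 35% in these data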;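 note: loss of TO-PRO-1 fluorescence as compound displaces dye from 1x1 AA loop RNA; 0% = DMSO only wells and 100% = 100 µM mitoxantrone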
# dCAG dye counter: DNA CAG dye complex inhibition counter-screen; shares compounds with rCAG binder-1; d(CAG) DNA oligo TO-PRO-1 dye displacement, fluorescence; inhibition, % at 3 µM; 4,300 compounds, 94% hits; AID 652068;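 active = inhibition above its plate's cutoff, the mean test-well inhibition plus 3 SD, cut at about 4.8% in these data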;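 note: 0% = DNA dye mix with DMSO and 100% = 100 µM mitoxantrone; hits displace the dye from DNA and so lower well fluorescence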
# dCAG dye DR: counter-screen for rCAG binders: inhibitors of DNA CAG TO-PRO-1 complex | shares compounds with rCAG binder-1 | DNA CAG/GTC duplex TO-PRO-1 dye displacement fluorescence | IC50, µM | 250 compounds, 20% hits | AID 686960; in the data active = IC50 below about 10 µM
# dCAG TOPRO ctr: counter-screen for rCAG binders: DNA CAG TO-PRO-1 complex inhibitors, late stage. shares compounds with rCAG binder-1. d(CAG) DNA duplex TO-PRO-1 dye displacement, fluorescence. IC50, µM. 30 compounds, 80% hits. AID 720649
# rCAG binder-2: binds r(CAG) RNA repeats in late stage dose response; 30 compounds, 100% hits; r(CAG) RNA TO-PRO-1 dye displacement, fluorescence; AID 720651; IC50, µM; shares compounds with rCAG binder-1
# * marks the source's active call; other numbers are inactive results; i = inactive; / = no result shown. Unless noted, the rule behind the calls is not given here.
SMILES,Scp-1 inhibitor,NadD block,rCAG binder-1,LMPTP block,STEP block,rCAG binder conf,dCAG dye counter,others
CCSc1nsc(NC(=O)Nc2cccc(OC)c2)n1,3.0,-2.4,57.6*,2.8,1.0,19.7,16.3*,
COCCCNC(=O)C[C@H]1C[C@@]2(C(=O)OC)C(=C[C@H](COCc3ccccc3)O[C@@H]2C)N(Cc2cccc3ccccc23)C1=O,/,/,6.2,/,/,/,/,
O=C(O)C(Cc1ccccc1)N1C(=O)/C(=C/c2cccs2)SC1=S (centres undefined),-4.5,11.2,66.9*,1.0,26.5,49.2*,17.6*,
CCC(NC(=O)c1ccc2c(ccn2Cc2cccc(-c3ccccc3C(=O)O)c2)c1)c1ccccc1 (centres undefined),/,/,49.1*,/,/,48.4*,17.8*,
COC(=O)[C@]12C[C@H](CC(=O)NCC3CCCCC3)C(=O)N(CCc3ccc(OC)c(OC)c3)C1=C[C@H](COCc1ccccc1)O[C@@H]2C,/,/,3.6,/,/,/,/,
CCSc1nnc(NC(=O)Nc2cccc(C)c2)s1,-0.7,-5.3,56.3*,-0.3,-0.9,18.4,16.6*,
O=C(/C(=N/N=C/c1ccc(O)c(O)c1)c1ccccc1)c1ccccc1,-8.0,8.9,37.4*,2.3,-3.0,51.0*,27.0*,
Cc1cc(-c2n[nH]c(=S)n2N=Cc2ccc(O)cc2)n[nH]1,/,/,2.0,/,/,/,/,
Cc1ccc(N=Cc2cc3c(cc2[N+](=O)[O-])OCO3)cc1[N+](=O)[O-],-0.8,2.6,38.8*,5.8,3.0,9.3,4.9*,
Cn1cccc1/C=C1\SC(=Nc2ccccc2)NC1=O,4.8,-5.0,8.1,0.9,-0.4,/,/,
CCCn1nc([N+](=O)[O-])c(C(C#N)c2nc3ccccc3o2)c(Cl)c1=O (centres undefined),-7.1,5.1,79.6*,5.8,5.3,77.1*,37.2*,
O=C(Nc1ccc(Cl)c(Cl)c1)Nc1nc(-c2ccccc2)cs1,-9.8,18.3,23.8,-1.0,0.7,/,/,
N=C1C(c2nc(-c3ccc(Br)cc3)cs2)=C(O)CN1NC(=O)c1ccc([N+](=O)[O-])cc1,-3.2,7.3,5.4,24.7,4.8,/,/,
CCCC(NC(=O)CCc1c(C)c2cc3c(-c4ccccc4)coc3cc2oc1=O)C(=O)O (centres undefined),-9.7,4.1,36.3*,1.4,0.7,40.6*,10.9*,
O=[N+]([O-])c1ccc(S(=O)(=O)Nc2nc(-c3ccccc3)cs2)cc1,5.2,-1.6,66.2*,-0.4,-0.4,41.0*,11.1*,
C=CCN1C(=O)[C@@H](CC(=O)NCCCC)[C@]2(C(=O)OCC)CCCCC/C=C/12,/,/,0.5,/,/,/,/,
COc1cc(/C=C/C(=O)O)ccc1OS(=O)(=O)c1cc(C)ccc1C,4.0,-4.8,21.5,-1.1,-1.7,/,/,
O=C(Nc1ccc(S(=O)(=O)Nc2nccs2)cc1)C1=NN(c2ccccc2)C(=O)CC1,-7.4,7.6,35.6*,5.8,-1.4,28.5,14.5*,
O=C1C=CC(=O)c2c(O)c(CO)c(CO)c(O)c21,84.7*,77.4*,82.8*,93.0*,94.3*,86.5*,68.2*,
Cc1ccc(C)n1/N=C1/NC(=O)CS1,7.7,11.1,36.1*,0.1,7.8,20.4,9.9*,
Cc1ccc(C=NNC(=O)CSc2nc3sc4c(c3c(=O)n2-c2ccccc2)CCCC4)s1,/,/,10.7,/,/,/,/,
COc1ccc(Cc2nnc(NC(=O)Nc3cccc(OC)c3)s2)cc1,-5.9,0.7,42.2*,-2.0,-0.7,40.1*,17.2*,
O=C(CSc1nnc(-c2ccncc2)n1-c1ccccc1)Nc1ccc2c(c1)OCCO2,/,/,0.3,/,/,/,/,
Cn1c(=O)c(C(=O)CN2CCCc3ccccc32)c(N)n(Cc2ccccc2)c1=O,-3.3,17.6,7.2,5.2,-3.4,/,/,
CC(=O)c1cc(-c2cccc(C(C)C)c2)c(=O)n2c1CCC2,/,/,0.2,/,/,/,/,
SMILES,Scp-1 inhibitor,NadD block,rCAG binder-1,LMPTP block,STEP block,rCAG binder conf,dCAG dye counter,others
CCOc1ccc(N2CSC3=C(C#N)C(c4ccco4)CC(=O)N3C2)cc1 (centres undefined),-3.8,-1.9,68.5*,-0.7,0.5,47.6*,17.5*,
COc1ccc(CC(=O)NC2CCCCN(Cc3ccc(Cl)cc3)C2=O)cc1OC (centres undefined),/,/,4.2,/,/,/,/,
CCOc1ccc(S(=O)(=O)N2Cc3ccccc3CC2C(=O)O)cc1 (centres undefined),-5.8,-4.8,2.7,0.0,0.8,/,/,
COc1ccc(N=C2NC(=O)/C(=C\C=C\c3ccco3)S2)cc1,25.2,36.5*,44.3*,32.1,5.6,32.5,16.9*,
O=C1CC(NS(=O)(=O)c2ccc([N+](=O)[O-])cc2)CN1c1ccc2c(c1)OCCO2 (centres undefined),-1.9,-10.1,-1.9,-0.2,-0.8,/,/,
COCCN(C(=O)Cn1nnc2ccccc21)C(C(=O)NC1CCCC1)c1ccc(OC)cc1OC (centres undefined),3.8,4.4,-1.1,-0.1,0.1,/,/,
CN(C)c1cccc(/C=C2\CC3(OC(=O)c4ccc(F)cc4)CCCN2C3)c1 (centres undefined),/,/,3.1,/,/,/,/,
O=C(CSc1nnc(-c2ccco2)n1Cc1ccco1)c1ccc([N+](=O)[O-])cc1,/,/,14.4,/,/,/,/,
COc1ccc2c(c1)CN1C(=O)N(Cc3ccccc3)S(=O)(=O)CC21 (centres undefined),/,/,2.7,/,/,/,/,
CCc1ccc(NC(=O)C(C)Sc2nc(-c3ccco3)c(C#N)c(=O)[nH]2)cc1 (centres undefined),24.8,4.4,79.5*,0.1,3.5,69.6*,32.7*,dCAG dye DR=9.65*;dCAG TOPRO ctr=3.34*;rCAG binder-2=1.14*
COc1cc(/C=C2/C(=O)N(c3ccc(C(=O)O)cc3)N=C2C)cc(OC)c1O,-6.5,-3.3,-3.3,3.5,3.5,/,/,
O=S(=O)(Nc1nc(-c2ccccc2)cs1)c1cccc(C(F)(F)F)c1,-10.1,2.3,77.7*,1.0,-1.0,56.8*,22.1*,
O=C(CSC1=NS(=O)(=O)c2cc(Cl)ccc2N1)Nc1ccccc1F,-6.2,-1.9,59.2*,-0.4,-0.1,34.5,6.8*,
Cc1ccc(S(=O)(=O)N(C)c2ccc(OCC(=O)Nc3cc(C(=O)O)ccc3Cl)cc2)cc1,11.2,/,61.4*,/,/,56.6*,20.4*,
CC(C)(C)c1ccc(S(=O)(=O)NC(=O)C2(C)CCN2C(=O)Cc2ccc(-c3ccccc3)cc2)cc1 (centres undefined),/,20.6,72.4*,1.4,0.4,86.0*,49.4*,
COc1cc2c(cc1/C=C/C(=O)O)OC(C)C2 (centres undefined),-1.9,-1.3,-4.4,0.1,-1.7,/,/,
